Data published in ChEMBL document CHEMBL1138738, “Synthesis, in vitro pharmacology, structure-activity relationships, and pharmacokinetics of 3-alkoxy-2-amino-6-fluorobicyclo[3.1.0]hexane-2,6-dicarboxylic acid derivatives as potent and selective group II metabotropic glutamate receptor antagonists” (J Med Chem, 2004).

Tests used:
[1] = biological target: T1, Metabotropic glutamate receptor 2 (Rattus norvegicus, UniProt P31421); experiment: Binding affinity towards metabotropic glutamate receptor 2 of rat expressed in CHO cells was determined by using [3H]MGS-0008; assay type: cell-based
[2] = biological target: T2, Metabotropic glutamate receptor 3 (Rattus norvegicus, UniProt P31422); experiment: Binding affinity towards metabotropic glutamate receptor 3 of rat expressed in CHO cells was determined by using [3H]MGS-0008; assay type: cell-based
[3] = biological target: T3, Metabotropic glutamate receptor 1 (Rattus norvegicus, UniProt P23385); experiment: Concentration required to inhibit metabotropic glutamate receptor 1 activity of rat expressed in CHO cells; assay type: cell-based
[4] = Concentration of compound in plasma of rat after 6 hr of oral dose 10 mg/kg; assay type: ADME, organism-based; set-up: dose 10 mg/kg, route oral
In short: (§1)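 Rats given a single peroral dose of 10 mg/kg. Plasma and cerebrum were sampled at 1, 3, 6 and 24 h. Concentrations were measured by LC/ESI-MS/MS using an internal standard. Detection limits were 1 ng/mL in plasma and 1.5 ng/g in brain. Tmax, Cmax, terminal half-life (lambda z) and predicted AUCinf were derived from the mean time-course levels.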

[5] = biological target: T4, Metabotropic glutamate receptor 5 (Rattus norvegicus, UniProt P31424); experiment: Concentration required to inhibit metabotropic glutamate receptor 5 activity of rat expressed in CHO cells; assay type: cell-based
[6] = biological target: T2, Metabotropic glutamate receptor 3; experiment: Concentration required to inhibit metabotropic glutamate receptor 3 activity of rat expressed in CHO cells; assay type: cell-based
[7] = Maximum time required to achieve peak plasma concentration in rat plasma upon oral dose of 10 mg/kg; assay type: ADME, organism-based; set-up: dose 10 mg/kg, route oral; in short: as §1
[8] = Concentration of compound in plasma of rat after 1 hr of oral dose 10 mg/kg; assay type: ADME, organism-based; set-up: dose 10 mg/kg, route oral; in short: as §1
[9] = biological target: T4, Metabotropic glutamate receptor 5; experiment: Effective concentration for agonistic activity towards metabotropic glutamate receptor 5 of rat expressed in CHO cells; assay type: functional, cell-based
[10] = Concentration of compound in brain of rat after 1 hr of oral dose 10 mg/kg; assay type: ADME, organism-based; set-up: dose 10 mg/kg, route oral; in short: as §1
[11] = biological target: T5, Metabotropic glutamate receptor 6 (Rattus norvegicus, UniProt P35349); experiment: Concentration required to inhibit metabotropic glutamate receptor 6 activity of rat expressed in CHO cells; assay type: cell-based
[12] = Half-life in rat upon oral dose of 3 mg/kg; assay type: ADME, organism-based; set-up: dose 3 mg/kg, route oral; conditions: in vivo
In short: (§2)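 Fasted rats were dosed orally at 3, 10 or 30 mg/kg. Plasma concentration-time profiles were measured by LC/ESI-MS/MS. Cmax, Tmax, elimination half-life and AUCinf were derived per dose group and reported as mean ± deviation.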

[13] = Maximum time required to achieve peak plasma concentration upon oral dose of 10 mg/kg to rats; assay type: ADME, organism-based; set-up: dose 10 mg/kg, route oral; conditions: rat; in short: as §2
[14] = Maximum time required to achieve peak plasma concentration upon oral dose of 30 mg/kg to rats; assay type: ADME, organism-based; set-up: dose 30 mg/kg, route oral; conditions: rat; in short: as §2
[15] = Peak plasma concentration in rats upon oral dose of 30 mg/kg; assay type: ADME, organism-based; set-up: dose 30 mg/kg, route oral; conditions: rat; in short: as §2
[16] = Peak plasma concentration in rats upon oral dose of 10 mg/kg; assay type: ADME, organism-based; set-up: dose 10 mg/kg, route oral; conditions: rat; in short: as §2
[17] = Concentration of compound in brain of rat after 6 hr of oral dose 10 mg/kg; assay type: ADME, organism-based; set-up: dose 10 mg/kg, route oral; in short: as §1
[18] = Concentration of compound in plasma of rat after 3h of oral dose 10 mg/kg; assay type: ADME, organism-based; set-up: dose 10 mg/kg, route oral; in short: as §1
[19] = biological target: Metabotropic glutamate receptor 4 (Rattus norvegicus, UniProt P31423); experiment: Concentration required to inhibit metabotropic glutamate receptor 4 activity of rat expressed in CHO cells; assay type: cell-based
[20] = Peak plasma concentration in rat plasma upon oral dose of 10 mg/kg; assay type: ADME, organism-based; set-up: dose 10 mg/kg, route oral; in short: as §1
[21] = Concentration of compound in plasma of rat after 24 hr of oral dose 10 mg/kg; assay type: ADME, organism-based; set-up: dose 10 mg/kg, route oral; in short: as §1
[22] = Peak plasma concentration in rat brain upon oral dose of 10 mg/kg; assay type: ADME, organism-based; set-up: dose 10 mg/kg, route oral; in short: as §1
[23] = biological target: T2, Metabotropic glutamate receptor 3; experiment: Effective concentration for agonistic activity towards metabotropic glutamate receptor 3 of rat expressed in CHO cells; assay type: functional, cell-based
[24] = Half-life in rat plasma upon oral dose of 10 mg/kg; assay type: ADME, organism-based; set-up: dose 10 mg/kg, route oral; in short: as §1
[25] = biological target: Metabotropic glutamate receptor 7 (Rattus norvegicus, UniProt P35400); experiment: Binding affinity towards metabotropic glutamate receptor 7 of rat expressed in CHO cells was determined by using [3H]LY341495
[26] = biological target: T5, Metabotropic glutamate receptor 6; experiment: Effective concentration for agonistic activity towards metabotropic glutamate receptor 6 of rat expressed in CHO cells; assay type: functional, cell-based
[27] = Half-life in rat upon oral dose of 30 mg/kg; assay type: ADME, organism-based; set-up: dose 30 mg/kg, route oral; conditions: in vivo; in short: as §2
[28] = Concentration of compound in brain of rat after 3h of oral dose 10 mg/kg; assay type: ADME, organism-based; set-up: dose 10 mg/kg, route oral; in short: as §1
[29] = Half-life in rat upon oral dose of 10 mg/kg; assay type: ADME, organism-based; set-up: dose 10 mg/kg, route oral; conditions: in vivo; in short: as §2
[30] = Half-life in rat brain upon oral dose of 10 mg/kg; assay type: ADME, organism-based; set-up: dose 10 mg/kg, route oral; in short: as §1
[31] = biological target: T3, Metabotropic glutamate receptor 1; experiment: Effective concentration for agonistic activity towards metabotropic glutamate receptor 1 of rat expressed in CHO cells; assay type: functional, cell-based
[32] = Maximum time required to achieve peak plasma concentration upon oral dose of 3 mg/kg to rats; assay type: ADME, organism-based; set-up: dose 3 mg/kg, route oral; conditions: rat; in short: as §2
[33] = Peak plasma concentration in rats upon oral dose of 3 mg/kg; assay type: ADME, organism-based; set-up: dose 3 mg/kg, route oral; conditions: rat; in short: as §2
[34] = Maximum time required to achieve peak plasma concentration in rat brain upon oral dose of 10 mg/kg; assay type: ADME, organism-based; set-up: dose 10 mg/kg, route oral; in short: as §1
[35] = biological target: T1, Metabotropic glutamate receptor 2; experiment: Effective concentration for agonistic activity towards metabotropic glutamate receptor 2 of rat expressed in CHO cells; assay type: functional, cell-based
[36] = Concentration of compound in brain of rat after 24 hr of oral dose 10 mg/kg; assay type: ADME, organism-based; set-up: dose 10 mg/kg, route oral; in short: as §1
[37] = biological target: T1, Metabotropic glutamate receptor 2; experiment: Concentration required to inhibit metabotropic glutamate receptor 2 activity of rat expressed in CHO cells; assay type: cell-based

T1 sequence (P31421 whole entry): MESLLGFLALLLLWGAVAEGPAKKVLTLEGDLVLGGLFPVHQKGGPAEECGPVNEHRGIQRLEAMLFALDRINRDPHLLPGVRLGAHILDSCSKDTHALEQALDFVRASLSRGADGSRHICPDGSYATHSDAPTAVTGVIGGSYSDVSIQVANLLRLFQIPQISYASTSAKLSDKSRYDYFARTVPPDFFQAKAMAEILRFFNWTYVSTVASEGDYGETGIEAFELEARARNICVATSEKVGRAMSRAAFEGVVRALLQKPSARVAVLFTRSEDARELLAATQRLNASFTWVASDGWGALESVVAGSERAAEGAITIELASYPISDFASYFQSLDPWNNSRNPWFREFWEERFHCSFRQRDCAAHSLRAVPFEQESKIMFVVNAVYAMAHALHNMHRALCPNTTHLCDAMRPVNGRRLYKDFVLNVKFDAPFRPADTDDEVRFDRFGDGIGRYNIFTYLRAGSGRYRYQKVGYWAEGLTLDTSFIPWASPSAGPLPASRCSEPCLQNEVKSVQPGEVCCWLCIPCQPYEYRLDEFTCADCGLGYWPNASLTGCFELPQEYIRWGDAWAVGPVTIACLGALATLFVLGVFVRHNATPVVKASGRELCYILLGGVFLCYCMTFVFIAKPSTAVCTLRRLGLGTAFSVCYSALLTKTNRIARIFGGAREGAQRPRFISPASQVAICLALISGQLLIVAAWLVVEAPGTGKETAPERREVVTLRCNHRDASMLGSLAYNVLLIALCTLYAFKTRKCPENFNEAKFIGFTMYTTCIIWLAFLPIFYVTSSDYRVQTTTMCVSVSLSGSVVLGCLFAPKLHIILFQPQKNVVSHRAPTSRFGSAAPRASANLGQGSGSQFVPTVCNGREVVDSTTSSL
T2 sequence (P31422 whole entry): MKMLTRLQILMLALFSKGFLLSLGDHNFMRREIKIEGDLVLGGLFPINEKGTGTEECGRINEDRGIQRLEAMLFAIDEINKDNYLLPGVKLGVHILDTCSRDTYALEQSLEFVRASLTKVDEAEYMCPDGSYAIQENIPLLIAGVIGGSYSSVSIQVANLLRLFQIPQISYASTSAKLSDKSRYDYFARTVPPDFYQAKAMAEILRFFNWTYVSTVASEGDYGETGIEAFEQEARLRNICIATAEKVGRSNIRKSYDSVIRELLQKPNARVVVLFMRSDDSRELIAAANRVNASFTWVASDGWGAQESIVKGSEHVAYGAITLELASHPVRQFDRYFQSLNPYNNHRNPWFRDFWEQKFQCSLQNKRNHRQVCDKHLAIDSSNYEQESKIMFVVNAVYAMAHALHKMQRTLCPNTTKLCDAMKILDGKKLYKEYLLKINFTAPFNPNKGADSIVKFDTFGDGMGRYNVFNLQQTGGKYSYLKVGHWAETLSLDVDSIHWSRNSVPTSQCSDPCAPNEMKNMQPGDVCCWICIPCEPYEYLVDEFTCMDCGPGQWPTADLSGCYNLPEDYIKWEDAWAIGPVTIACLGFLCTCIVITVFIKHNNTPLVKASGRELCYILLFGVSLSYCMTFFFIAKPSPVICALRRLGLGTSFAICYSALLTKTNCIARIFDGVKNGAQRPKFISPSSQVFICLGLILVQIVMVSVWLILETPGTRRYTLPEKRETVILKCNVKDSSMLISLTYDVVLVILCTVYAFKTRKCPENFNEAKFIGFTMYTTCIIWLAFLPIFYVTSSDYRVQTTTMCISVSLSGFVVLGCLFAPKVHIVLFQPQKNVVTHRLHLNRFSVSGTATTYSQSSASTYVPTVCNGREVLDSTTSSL
T3 sequence (P23385 whole entry): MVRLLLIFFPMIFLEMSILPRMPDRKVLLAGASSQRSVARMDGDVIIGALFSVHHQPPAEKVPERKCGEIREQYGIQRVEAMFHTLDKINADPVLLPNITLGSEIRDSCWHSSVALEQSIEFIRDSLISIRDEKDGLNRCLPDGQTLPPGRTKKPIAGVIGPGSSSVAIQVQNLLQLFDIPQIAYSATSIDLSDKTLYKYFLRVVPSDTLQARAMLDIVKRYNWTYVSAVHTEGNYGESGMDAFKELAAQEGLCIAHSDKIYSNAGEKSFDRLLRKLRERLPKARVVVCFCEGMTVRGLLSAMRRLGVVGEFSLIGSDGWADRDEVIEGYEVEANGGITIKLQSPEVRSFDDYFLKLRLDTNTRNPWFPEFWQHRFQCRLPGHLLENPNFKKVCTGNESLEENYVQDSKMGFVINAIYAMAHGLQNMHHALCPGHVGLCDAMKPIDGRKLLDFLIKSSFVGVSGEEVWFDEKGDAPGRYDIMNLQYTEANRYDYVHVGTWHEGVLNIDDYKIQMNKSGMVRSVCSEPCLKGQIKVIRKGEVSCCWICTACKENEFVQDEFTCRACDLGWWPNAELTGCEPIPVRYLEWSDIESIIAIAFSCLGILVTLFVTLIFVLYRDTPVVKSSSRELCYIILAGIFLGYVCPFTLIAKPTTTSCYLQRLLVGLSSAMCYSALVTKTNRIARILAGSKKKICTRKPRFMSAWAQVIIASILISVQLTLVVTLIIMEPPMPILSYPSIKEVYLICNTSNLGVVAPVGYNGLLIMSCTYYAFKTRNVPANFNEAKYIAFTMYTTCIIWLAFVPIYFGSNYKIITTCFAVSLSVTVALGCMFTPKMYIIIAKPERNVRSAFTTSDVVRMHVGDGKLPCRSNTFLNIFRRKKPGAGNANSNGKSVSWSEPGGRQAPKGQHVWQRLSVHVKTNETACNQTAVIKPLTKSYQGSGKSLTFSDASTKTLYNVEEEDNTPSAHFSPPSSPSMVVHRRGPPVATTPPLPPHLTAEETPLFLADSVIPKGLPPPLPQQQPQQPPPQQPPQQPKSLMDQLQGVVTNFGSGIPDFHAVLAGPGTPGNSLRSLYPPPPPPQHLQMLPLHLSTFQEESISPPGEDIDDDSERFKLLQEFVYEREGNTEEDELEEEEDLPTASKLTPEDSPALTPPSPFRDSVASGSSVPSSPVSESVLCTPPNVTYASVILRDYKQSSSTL
T5 sequence (P35349 whole entry): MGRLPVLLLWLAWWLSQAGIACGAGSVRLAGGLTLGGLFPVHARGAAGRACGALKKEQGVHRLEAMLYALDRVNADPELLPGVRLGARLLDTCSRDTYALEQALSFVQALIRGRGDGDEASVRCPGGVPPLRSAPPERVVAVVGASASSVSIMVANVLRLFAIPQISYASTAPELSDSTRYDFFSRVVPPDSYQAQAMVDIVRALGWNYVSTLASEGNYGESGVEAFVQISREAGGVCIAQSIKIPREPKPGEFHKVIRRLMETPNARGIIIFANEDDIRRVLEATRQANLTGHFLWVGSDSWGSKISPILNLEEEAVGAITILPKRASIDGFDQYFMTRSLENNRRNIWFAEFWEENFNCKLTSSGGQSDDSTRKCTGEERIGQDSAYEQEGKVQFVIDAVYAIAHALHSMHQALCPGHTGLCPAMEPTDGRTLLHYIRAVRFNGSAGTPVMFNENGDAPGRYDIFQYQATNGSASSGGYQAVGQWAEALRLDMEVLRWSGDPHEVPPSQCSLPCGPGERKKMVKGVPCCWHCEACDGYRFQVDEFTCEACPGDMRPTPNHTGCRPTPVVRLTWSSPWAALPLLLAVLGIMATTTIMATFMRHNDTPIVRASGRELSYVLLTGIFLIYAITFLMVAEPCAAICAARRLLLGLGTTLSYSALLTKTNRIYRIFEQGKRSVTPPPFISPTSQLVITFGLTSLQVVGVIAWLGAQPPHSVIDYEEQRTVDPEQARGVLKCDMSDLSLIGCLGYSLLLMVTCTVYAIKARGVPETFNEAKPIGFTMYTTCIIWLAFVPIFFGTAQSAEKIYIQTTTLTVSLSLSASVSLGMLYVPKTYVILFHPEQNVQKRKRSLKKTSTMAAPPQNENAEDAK
T4 sequence (P31424 whole entry): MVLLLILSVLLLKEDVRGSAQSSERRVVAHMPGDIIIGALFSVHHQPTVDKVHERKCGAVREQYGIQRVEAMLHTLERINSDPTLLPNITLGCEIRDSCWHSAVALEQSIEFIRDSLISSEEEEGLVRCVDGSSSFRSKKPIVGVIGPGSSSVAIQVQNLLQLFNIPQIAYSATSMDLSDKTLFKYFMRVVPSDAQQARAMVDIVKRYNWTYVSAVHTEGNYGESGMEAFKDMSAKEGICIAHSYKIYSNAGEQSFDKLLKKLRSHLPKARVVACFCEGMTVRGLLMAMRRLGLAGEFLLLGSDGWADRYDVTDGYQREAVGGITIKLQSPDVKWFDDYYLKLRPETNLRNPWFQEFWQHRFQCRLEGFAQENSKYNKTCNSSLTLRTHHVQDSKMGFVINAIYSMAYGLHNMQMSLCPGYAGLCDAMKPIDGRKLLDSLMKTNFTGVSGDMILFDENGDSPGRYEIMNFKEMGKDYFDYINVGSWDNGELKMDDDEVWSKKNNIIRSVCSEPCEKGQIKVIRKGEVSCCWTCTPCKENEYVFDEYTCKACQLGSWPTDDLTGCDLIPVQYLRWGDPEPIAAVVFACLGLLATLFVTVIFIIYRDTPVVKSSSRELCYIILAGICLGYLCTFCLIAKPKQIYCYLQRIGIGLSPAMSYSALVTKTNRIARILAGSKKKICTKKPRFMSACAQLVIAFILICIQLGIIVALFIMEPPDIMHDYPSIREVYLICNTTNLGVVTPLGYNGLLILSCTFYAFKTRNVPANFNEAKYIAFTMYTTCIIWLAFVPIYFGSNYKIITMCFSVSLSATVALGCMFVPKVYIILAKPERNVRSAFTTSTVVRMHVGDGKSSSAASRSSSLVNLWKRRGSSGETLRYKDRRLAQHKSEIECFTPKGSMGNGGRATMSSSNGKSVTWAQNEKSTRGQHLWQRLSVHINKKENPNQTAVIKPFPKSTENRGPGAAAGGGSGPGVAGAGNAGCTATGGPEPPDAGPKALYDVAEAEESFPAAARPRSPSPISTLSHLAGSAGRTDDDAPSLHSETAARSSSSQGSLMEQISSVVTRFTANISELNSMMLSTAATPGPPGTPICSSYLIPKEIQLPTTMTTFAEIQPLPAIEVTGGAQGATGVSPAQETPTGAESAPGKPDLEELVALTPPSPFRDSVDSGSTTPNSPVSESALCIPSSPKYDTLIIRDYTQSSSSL

CO[C@@H]1C[C@@H]2[C@H]([C@]1(N)C(=O)O)[C@@]2(F)C(=O)O
Ki [1]: 39.2 nM | Ki [2]: 88.1 nM

N[C@]1(C(=O)O)[C@H]2[C@@H](C[C@H]1OCc1ccc(Cl)c(Cl)c1)[C@]2(F)C(=O)O
IC50 [3]: 93300 nM | concentration at 6 h [4]: 492 ng/mL | IC50 [5]: 117000 nM | IC50 [6]: 24 nM | Tmax [7]: 6 h | concentration at 1 h [8]: 364 ng/mL | EC50 [9]: > 100000 nM | concentration at 1 h [10]: 3.88 ng/mL | IC50 [11]: 2060 nM | half-life [12]: 2.15 h | Tmax [13]: 2.7 h | Tmax [14]: 3.3 h | Cmax [15]: 2960 ng/mL | Cmax [16]: 932 ng/mL | concentration at 6 h [17]: 13.2 ng/mL | Ki [1]: 2.38 nM | concentration at 3 h [18]: 429 ng/mL | IC50 [19]: 1740 nM | Cmax [20]: 492 ng/mL | concentration at 24 h [21]: 2.1 ng/mL | Cmax [22]: 13.2 ng/mL | EC50 [23]: > 100000 nM | half-life [24]: 2.3 h | Ki [25]: 664 nM | EC50 [26]: > 100000 nM | half-life [27]: 2.77 h | Ki [2]: 4.46 nM | concentration at 3 h [28]: 8.02 ng/mL | half-life [29]: 2.76 h | half-life [30]: 10.9 h | EC50 [31]: > 100000 nM | Tmax [32]: 2 h | Cmax [33]: 214 ng/mL | Tmax [34]: 6 h | EC50 [35]: > 100000 nM | concentration at 24 h [36]: 4.22 ng/mL

N[C@]1(C(=O)O)[C@H]2[C@@H](C[C@H]1OCc1ccc(Cl)c(F)c1)[C@]2(F)C(=O)O
Ki [1]: 4.02 nM

N[C@]1(C(=O)O)[C@H]2[C@@H](C[C@H]1OC(c1ccc(Cl)cc1)c1ccc(Cl)cc1)[C@]2(F)C(=O)O
Ki [1]: 3.75 nM

N[C@]1(C(=O)O)[C@H]2[C@@H](C[C@H]1OC(c1ccccc1)c1ccccc1)[C@]2(F)C(=O)O
concentration at 6 h [4]: 23.1 ng/mL | Tmax [7]: 1 h | concentration at 1 h [8]: 61.3 ng/mL | half-life [12]: 1.62 h | Tmax [13]: 1.8 h | Tmax [14]: 1 h | Cmax [15]: 312 ng/mL | Cmax [16]: 85.1 ng/mL | concentration at 6 h [17]: 2.04 ng/mL | Ki [1]: 2.58 nM | concentration at 3 h [18]: 37.6 ng/mL | Cmax [20]: 61.3 ng/mL | concentration at 24 h [21]: 0.2 ng/mL | Cmax [22]: 2.04 ng/mL | half-life [24]: 2.8 h | half-life [27]: 3.63 h | Ki [2]: 3.93 nM | IC50 [37]: 24.4 nM | half-life [29]: 2.2 h | half-life [30]: 9 h | Tmax [32]: 0.7 h | Cmax [33]: 25 ng/mL | Tmax [34]: 6 h | EC50 [35]: > 100000 nM | concentration at 24 h [36]: 0.51 ng/mL

N[C@]1(C(=O)O)[C@H]2[C@@H](C[C@H]1OCc1cccc(Cl)c1Cl)[C@]2(F)C(=O)O
Ki [1]: 4.35 nM

N[C@]1(C(=O)O)[C@H]2[C@@H](C[C@H]1OCc1cccc(-c3ccccc3)c1)[C@]2(F)C(=O)O
Ki [1]: 9.34 nM

CCC[C@H](O[C@@H]1C[C@@H]2[C@H]([C@]1(N)C(=O)O)[C@@]2(F)C(=O)O)c1ccc(Cl)c(Cl)c1
Ki [1]: 3.05 nM

N[C@]1(C(=O)O)[C@H]2[C@@H](C[C@H]1OCc1ccc(Cl)cc1)[C@]2(F)C(=O)O
concentration at 6 h [4]: 98.2 ng/mL | Tmax [7]: 3 h | concentration at 1 h [8]: 176 ng/mL | concentration at 1 h [10]: 2.51 ng/mL | half-life [12]: 1.67 h | Tmax [13]: 2.3 h | Tmax [14]: 2.7 h | Cmax [15]: 651 ng/mL | Cmax [16]: 272 ng/mL | concentration at 6 h [17]: 3.39 ng/mL | Ki [1]: 3.17 nM | concentration at 3 h [18]: 225 ng/mL | Cmax [20]: 225 ng/mL | Cmax [22]: 3.66 ng/mL | half-life [24]: 2.5 h | half-life [27]: 3.28 h | Ki [2]: 4.77 nM | concentration at 3 h [28]: 3.66 ng/mL | half-life [29]: 3.75 h | Tmax [32]: 1.3 h | Cmax [33]: 76.6 ng/mL | Tmax [34]: 3 h | EC50 [35]: > 100000 nM

N[C@@]1(C(=O)O)[C@@H](OCc2ccc(Cl)c(Cl)c2)C[C@@H]2[C@H]1[C@@]2(F)C(=O)O
Ki [1]: 17.1 nM

N[C@]1(C(=O)O)[C@H]2[C@@H](C[C@H]1OCc1cccc(C(F)(F)F)c1)[C@]2(F)C(=O)O
Ki [1]: 5.72 nM

N[C@]1(C(=O)O)[C@H]2[C@@H](C[C@H]1OCc1c(F)cccc1F)[C@]2(F)C(=O)O
Ki [1]: 7.02 nM

Cc1cccc(CO[C@@H]2C[C@@H]3[C@H]([C@]2(N)C(=O)O)[C@@]3(F)C(=O)O)c1
Ki [1]: 4.53 nM

N[C@]1(C(=O)O)[C@H]2[C@@H](C[C@H]1OCc1cccc(Br)c1)[C@]2(F)C(=O)O
Ki [1]: 4.71 nM

N[C@@]1(C(=O)O)[C@H](O)C[C@@H]2[C@H]1[C@@]2(F)C(=O)O
Ki [1]: 32.9 nM | Ki [2]: 67.1 nM | EC50 [35]: > 100000 nM
